From ChEMBL document CHEMBL1687835, “Using bioluminescence to monitor treatment response in real time in mice with Mycobacterium ulcerans infection” (2011)
The source made the active and inactive calls.

What was measured:
Mycobacterium ulcerans [1] = assay: Antimicrobial activity against recombinant Mycobacterium ulcerans Mu1059 expressing luxAB from vibrio harveyi infected BALB/c mouse assessed as reduction in foodpad CFU count after 2 weeks relative to basal level; assay type: functional, organism-based
Procedure, shortened: (§1)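 Preventive footpad model in female BALB/c mice: treatment started 2 weeks post-infection and was given 5 days/week for 4 weeks (RIF 10 mg/kg gavage; STR 150 mg/kg s.c.). Five mice/group were sacrificed weekly. Footpads were minced in 2 ml PBS, and serial dilutions were plated in duplicate on selective 7H11 at 32°C for 3–4 months. Detection limit was 2 CFU/footpad. Log CFU was compared with day 0 by t test or ANOVA/Dunnett.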

Mycobacterium ulcerans [2] = assay: Antimicrobial activity against recombinant Mycobacterium ulcerans Mu1059 expressing luxAB from vibrio harveyi infected BALB/c mouse assessed as reduction in foodpad CFU count after 1 week relative to basal level; assay type: functional, organism-based; procedure, shortened: as §1
Mycobacterium ulcerans [3] = assay: Antimicrobial activity against wild type Mycobacterium ulcerans ATCC 19423 infected BALB/c mouse assessed as delay to time to foodpad swelling; assay type: functional, organism-based
Mycobacterium ulcerans [4] = assay: Antimicrobial activity against Mycobacterium ulcerans Mu1059 expressing luxAB from vibrio harveyi infected BALB/c mouse assessed as reduction in foodpad CFU count after 4 weeks; assay type: functional, organism-based; procedure, shortened: as §1
Mycobacterium ulcerans [5] = assay: Antimicrobial activity against recombinant Mycobacterium ulcerans Mu1059 expressing luxAB from vibrio harveyi infected BALB/c mouse assessed as reduction in foodpad relative light unit after 2 weeks relative to basal level; assay type: functional, organism-based
Procedure, shortened: (§2)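 Same preventive schedule, with five mice/group sacrificed weekly. Each minced footpad homogenate (in 2 ml PBS) was read by taking a 200-µl sample, adding 20 µl of 1% decanal, and measuring light for 4 s immediately on a luminometer, in duplicate. Log-transformed RLU was compared with day 0 by unpaired t test or one-way ANOVA with Dunnett's posttest (alpha 0.05).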

Mycobacterium ulcerans [6] = assay: Antimicrobial activity against recombinant Mycobacterium ulcerans Mu1059 expressing luxAB from vibrio harveyi infected BALB/c mouse assessed as reduction in foodpad relative light unit after 1 week relative to basal level; assay type: functional, organism-based; procedure, shortened: as §2
Mycobacterium ulcerans [7] = assay: Antimicrobial activity against wild type Mycobacterium ulcerans Mu1059 infected BALB/c mouse assessed as reduction in foodpad CFU count after 4 weeks
Mycobacterium ulcerans [8] = assay: Antimicrobial activity against Mycobacterium ulcerans Mu1059 expressing luxAB from vibrio harveyi infected BALB/c mouse assessed as delay to time to foodpad swelling; assay type: functional
Procedure, shortened: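 Female BALB/c mice, 4 weeks old, were infected in the left hind footpad with 0.03 ml of bacterial suspension in PBS. From week 2 (lesion index 0), treatment ran for 4 weeks, 5 days/week, with drugs in water, 0.2 ml: RIF 10 mg/kg by gavage; STR or KAN 150 mg/kg subcutaneously. After treatment, 15 mice/group were scored weekly for 23 weeks; swelling was defined as lesion index 1.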

Which results are given for `CN[C@@H]1[C@H](O[C@H]2[C@H](O[C@H]3[C@H](O)[C@@H](O)[C@H](N=C(N)N)[C@@H](O)[C@@H]3N=C(N)N)O[C@@H](C)[C@]2(O)C=O)O[C@@H](CO)[C@H](O)[C@H]1O`?
Activity (Mycobacterium ulcerans [1]): Active; Activity (Mycobacterium ulcerans [2]): Active; Activity (Mycobacterium ulcerans [3]): inactive; Activity (Mycobacterium ulcerans [4]): Active; Activity (Mycobacterium ulcerans [5]): Active; Activity (Mycobacterium ulcerans [6]): Active

What does the source list for `NC[C@H]1O[C@H](O[C@H]2[C@H](O)[C@@H](O[C@H]3O[C@H](CO)[C@@H](O)[C@H](N)[C@H]3O)[C@H](N)C[C@@H]2N)[C@H](O)[C@@H](O)[C@@H]1O` [KANAMYCIN]?
Activity (Mycobacterium ulcerans [7]): Active; Time (Mycobacterium ulcerans [8]): 3 weeks; Activity (Mycobacterium ulcerans [3]): inactive; Activity (Mycobacterium ulcerans [4]): inactive
